Results: ChEMBL document CHEMBL3243962, “Antileukemic activity of derivatives of 1,2-dimethyl-3,4-bis(hydroxymethyl)-5-phenylpyrrole bis(N-methylcarbamate)” (J Med Chem, 1979)

Experiments:
[1] = test system: P388; assay: Antitumor activity against mouse P388 cells allografted in CD2F1 mouse assessed as increase in mouse survival at 50 mg/kg, ip of total 9 doses starting 24 hrs post tumor inoculation measured on day 5 of inoculation relative to control; format: functional; settings: route intraperitoneal
Method in brief: (§1)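 Male CD2F1 mice inoculated ip with 6×10^6 P388 leukemia cells. Dosing was ip as a suspension in distilled water–Tween 80, nine daily doses starting 24 h after inoculation. Activity was read as median survival time of treated vs control mice (% T/C); % T/C ≥ 120 was considered significant. Groups were 6 mice.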

[2] = test system: Mus musculus; assay: Toxicity in mouse P388 cells allografted CD2F1 mouse assessed as mouse survival at 50 mg/kg, ip of total 9 doses starting 24 hrs post tumor inoculation measured on day 5 of inoculation relative to control; format: organism-based; parameters: dose 50 mg/kg, route intraperitoneal; settings: in vivo
Method in brief: (§2)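 Male CD2F1 mice bearing ip P388 leukemia (6×10^6 cells) were dosed ip with nine daily doses in distilled water–Tween 80 suspension, starting 24 h after inoculation. Survivors per group of 6 were counted on day 5, i.e. 4 days after the first dose. Body-weight change of treated minus control mice was also recorded.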

[3] = test system: Mus musculus; assay: Toxicity in mouse P388 cells allografted CD2F1 mouse assessed as body weight loss at 50 mg/kg, ip of total 9 doses starting 24 hrs post tumor inoculation measured on day 5 of inoculation relative to control; format: organism-based; parameters: dose 50 mg/kg, route intraperitoneal; settings: in vivo
Method in brief: (§3)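 Male CD2F1 mice inoculated ip with 6×10^6 P388 leukemia cells. Compounds given ip as distilled water–Tween 80 suspension, nine daily doses starting 24 h after inoculation; six mice per dose group. Treated-minus-control body-weight change (T − C) and toxicity-day survivors recorded on day 5 (4 days after first dose).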

[4] = test system: Mus musculus; assay: Toxicity in mouse P388 cells allografted CD2F1 mouse assessed as mouse survival at 12.5 mg/kg, ip of total 9 doses starting 24 hrs post tumor inoculation measured on day 5 of inoculation relative to control; format: organism-based; parameters: dose 12.5 mg/kg, route intraperitoneal; settings: in vivo; method in brief: as §2
[5] = test system: P388; assay: Antitumor activity against mouse P388 cells allografted in CD2F1 mouse assessed as increase in mouse survival at 100 mg/kg, ip of total 9 doses starting 24 hrs post tumor inoculation measured on day 5 of inoculation relative to control; format: functional; settings: route intraperitoneal; method in brief: as §1
[6] = test system: P388; assay: Antitumor activity against mouse P388 cells allografted in CD2F1 mouse assessed as increase in mouse survival at 25 mg/kg, ip of total 9 doses starting 24 hrs post tumor inoculation measured on day 5 of inoculation relative to control; format: functional; settings: route intraperitoneal; method in brief: as §1
[7] = test system: Mus musculus; assay: Toxicity in mouse P388 cells allografted CD2F1 mouse assessed as body weight loss at 200 mg/kg, ip of total 9 doses starting 24 hrs post tumor inoculation measured on day 5 of inoculation relative to control; format: organism-based; parameters: dose 200 mg/kg, route intraperitoneal; settings: in vivo; method in brief: as §3
[8] = test system: Mus musculus; assay: Toxicity in mouse P388 cells allografted CD2F1 mouse assessed as mouse survival at 200 mg/kg, ip of total 9 doses starting 24 hrs post tumor inoculation measured on day 5 of inoculation relative to control; format: organism-based; parameters: dose 200 mg/kg, route intraperitoneal; settings: in vivo; method in brief: as §2
[9] = test system: Mus musculus; assay: Toxicity in mouse P388 cells allografted CD2F1 mouse assessed as body weight loss at 25 mg/kg, ip of total 9 doses starting 24 hrs post tumor inoculation measured on day 5 of inoculation relative to control; format: organism-based; parameters: dose 25 mg/kg, route intraperitoneal; settings: in vivo; method in brief: as §3
[10] = test system: Mus musculus; assay: Toxicity in mouse P388 cells allografted CD2F1 mouse assessed as body weight loss at 100 mg/kg, ip of total 9 doses starting 24 hrs post tumor inoculation measured on day 5 of inoculation relative to control; format: organism-based; parameters: dose 100 mg/kg, route intraperitoneal; settings: in vivo; method in brief: as §3
[11] = test system: P388; assay: Antitumor activity against mouse P388 cells allografted in CD2F1 mouse assessed as increase in mouse survival at 200 mg/kg, ip of total 9 doses starting 24 hrs post tumor inoculation measured on day 5 of inoculation relative to control; format: functional; settings: route intraperitoneal; method in brief: as §1
[12] = test system: Mus musculus; assay: Toxicity in mouse P388 cells allografted CD2F1 mouse assessed as body weight loss at 12.5 mg/kg, ip of total 9 doses starting 24 hrs post tumor inoculation measured on day 5 of inoculation relative to control; format: organism-based; parameters: dose 12.5 mg/kg, route intraperitoneal; settings: in vivo; method in brief: as §3
[13] = test system: Mus musculus; assay: Toxicity in mouse P388 cells allografted CD2F1 mouse assessed as mouse survival at 25 mg/kg, ip of total 9 doses starting 24 hrs post tumor inoculation measured on day 5 of inoculation relative to control; format: organism-based; parameters: dose 25 mg/kg, route intraperitoneal; settings: in vivo; method in brief: as §2
[14] = test system: P388; assay: Antitumor activity against mouse P388 cells allografted in CD2F1 mouse assessed as increase in mouse survival at 12.5 mg/kg, ip of total 9 doses starting 24 hrs post tumor inoculation measured on day 5 of inoculation relative to control; format: functional; settings: route intraperitoneal; method in brief: as §1
[15] = test system: Mus musculus; assay: Toxicity in mouse P388 cells allografted CD2F1 mouse assessed as mouse survival at 100 mg/kg, ip of total 9 doses starting 24 hrs post tumor inoculation measured on day 5 of inoculation relative to control; format: organism-based; parameters: dose 100 mg/kg, route intraperitoneal; settings: in vivo; method in brief: as §2
[16] = test system: P388; assay: Antitumor activity against mouse P388 cells allografted in CD2F1 mouse assessed as increase in mouse survival at 80 mg/kg, ip of total 9 doses starting 24 hrs post tumor inoculation measured on day 5 of inoculation relative to control; format: functional; settings: route intraperitoneal; method in brief: as §1
[17] = test system: Mus musculus; assay: Toxicity in mouse P388 cells allografted CD2F1 mouse assessed as body weight loss at 20 mg/kg, ip of total 9 doses starting 24 hrs post tumor inoculation measured on day 5 of inoculation relative to control; format: organism-based; parameters: dose 20 mg/kg, route intraperitoneal; settings: in vivo; method in brief: as §3
[18] = test system: Mus musculus; assay: Toxicity in mouse P388 cells allografted CD2F1 mouse assessed as body weight loss at 5 mg/kg, ip of total 9 doses starting 24 hrs post tumor inoculation measured on day 5 of inoculation relative to control; format: organism-based; parameters: dose 5 mg/kg, route intraperitoneal; settings: in vivo; method in brief: as §3
[19] = test system: Mus musculus; assay: Toxicity in mouse P388 cells allografted CD2F1 mouse assessed as body weight loss at 40 mg/kg, ip of total 9 doses starting 24 hrs post tumor inoculation measured on day 5 of inoculation relative to control; format: organism-based; parameters: dose 40 mg/kg, route intraperitoneal; settings: in vivo; method in brief: as §3
[20] = test system: Mus musculus; assay: Toxicity in mouse P388 cells allografted CD2F1 mouse assessed as mouse survival at 10 mg/kg, ip of total 9 doses starting 24 hrs post tumor inoculation measured on day 5 of inoculation relative to control; format: organism-based; parameters: dose 10 mg/kg, route intraperitoneal; settings: in vivo; method in brief: as §2
[21] = test system: Mus musculus; assay: Toxicity in mouse P388 cells allografted CD2F1 mouse assessed as body weight loss at 10 mg/kg, ip of total 9 doses starting 24 hrs post tumor inoculation measured on day 5 of inoculation relative to control; format: organism-based; parameters: dose 10 mg/kg, route intraperitoneal; settings: in vivo; method in brief: as §3
[22] = test system: P388; assay: Antitumor activity against mouse P388 cells allografted in CD2F1 mouse assessed as increase in mouse survival at 20 mg/kg, ip of total 9 doses starting 24 hrs post tumor inoculation measured on day 5 of inoculation relative to control; format: functional; settings: route intraperitoneal; method in brief: as §1
[23] = test system: Mus musculus; assay: Toxicity in mouse P388 cells allografted CD2F1 mouse assessed as mouse survival at 20 mg/kg, ip of total 9 doses starting 24 hrs post tumor inoculation measured on day 5 of inoculation relative to control; format: organism-based; parameters: dose 20 mg/kg, route intraperitoneal; settings: in vivo; method in brief: as §2
[24] = test system: Mus musculus; assay: Toxicity in mouse P388 cells allografted CD2F1 mouse assessed as mouse survival at 5 mg/kg, ip of total 9 doses starting 24 hrs post tumor inoculation measured on day 5 of inoculation relative to control; format: organism-based; parameters: dose 5 mg/kg, route intraperitoneal; settings: in vivo; method in brief: as §2
[25] = test system: P388; assay: Antitumor activity against mouse P388 cells allografted in CD2F1 mouse assessed as increase in mouse survival at 40 mg/kg, ip of total 9 doses starting 24 hrs post tumor inoculation measured on day 5 of inoculation relative to control; format: functional; settings: route intraperitoneal; method in brief: as §1
[26] = test system: P388; assay: Antitumor activity against mouse P388 cells allografted in CD2F1 mouse assessed as increase in mouse survival at 5 mg/kg, ip of total 9 doses starting 24 hrs post tumor inoculation measured on day 5 of inoculation relative to control; format: functional; settings: route intraperitoneal; method in brief: as §1
[27] = test system: Mus musculus; assay: Toxicity in mouse P388 cells allografted CD2F1 mouse assessed as mouse survival at 40 mg/kg, ip of total 9 doses starting 24 hrs post tumor inoculation measured on day 5 of inoculation relative to control; format: organism-based; parameters: dose 40 mg/kg, route intraperitoneal; settings: in vivo; method in brief: as §2
[28] = test system: P388; assay: Antitumor activity against mouse P388 cells allografted in CD2F1 mouse assessed as increase in mouse survival at 10 mg/kg, ip of total 9 doses starting 24 hrs post tumor inoculation measured on day 5 of inoculation relative to control; format: functional; settings: route intraperitoneal; method in brief: as §1
[29] = test system: Mus musculus; assay: Toxicity in mouse P388 cells allografted CD2F1 mouse assessed as mouse survival at 80 mg/kg, ip of total 9 doses starting 24 hrs post tumor inoculation measured on day 5 of inoculation relative to control; format: organism-based; parameters: dose 80 mg/kg, route intraperitoneal; settings: in vivo; method in brief: as §2
[30] = test system: Mus musculus; assay: Toxicity in mouse P388 cells allografted CD2F1 mouse assessed as body weight loss at 80 mg/kg, ip of total 9 doses starting 24 hrs post tumor inoculation measured on day 5 of inoculation relative to control; format: organism-based; parameters: dose 80 mg/kg, route intraperitoneal; settings: in vivo; method in brief: as §3

CNC(=O)OCc1c(COC(=O)NC)c(-c2ccc(S(C)(=O)=O)cc2)n(C)c1C
T/C [1]: 162%
Activity [2]: Non-toxic
Activity [3]: 1.1 g
Activity [4]: Non-toxic
T/C [5]: 180%
T/C [6]: 144%
Activity [7]: 3.7 g
Activity [8]: Non-toxic
Activity [9]: 0.8 g
Activity [10]: 2.1 g
T/C [11]: 198%
Activity [12]: 0.4 g
Activity [13]: Non-toxic
T/C [14]: 136%
Activity [15]: Non-toxic

CNC(=O)OCc1c(COC(=O)NC)c(-c2ccc(S(=O)(=O)c3ccccc3)cc2)n(C)c1C
T/C [16]: 153%
Activity [17]: 1.9 g
Activity [18]: 1.3 g
Activity [19]: 3.1 g
Activity [20]: Non-toxic
Activity [21]: 0.9 g
T/C [22]: 146%
Activity [23]: Non-toxic
Activity [24]: Non-toxic
T/C [25]: 153%
T/C [26]: 137%
Activity [27]: Non-toxic
T/C [28]: 136%
Activity [29]: Non-toxic
Activity [30]: 3.6 g
